According to ChEMBL document CHEMBL1138931, “Synthesis and antimalarial efficacy of aza-fused rhodacyanines in vitro and in the P. berghei mouse model” (J Med Chem, 2006):

Tests used:
Plasmodium berghei [1] = experiment: Suppression of Plasmodium berghei NK65 infected ICR mice (Mus musculus) at 25 mg/kg/day intraperitoneal dose over 4 days; format: functional
How it was run: (§1)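 Peters' 4-day suppressive test: ICR mice (five per group) infected with drug-sensitive P. berghei NK65, dosed daily for 4 days intraperitoneally or per os. Percent suppression = reduction of parasitemia in treated versus untreated infected control mice. Mice were observed after treatment to record mean survival days.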

Mus musculus [2] = experiment: Activity in ICR mice (Mus musculus) infected with Plasmodium berghei NK65 after 4 days at 25 mg/kg/day, intraperitoneally assessed as mean survival days; format: functional; details: route intraperitoneal
How it was run: (§2)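 Peters' 4-day suppressive test; P. berghei NK65 (drug-sensitive) in groups of five ICR mice; compound given daily for 4 days, ip or po at the stated mg kg-1 day-1. Mice followed after treatment ends; mean survival days recorded against untreated infected controls.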

Plasmodium falciparum = experiment: Antimalarial activity against chloroquine-resistant Plasmodium falciparum K1; format: functional, organism-based
How it was run: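 P. falciparum K1 (chloroquine-resistant) tested in vitro by the Desjardins method; activity given as EC50.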

L6 [3] = experiment: Cytotoxicity against rat L6 cell line; format: functional, cell-based
How it was run: (§3)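 Rat skeletal myoblast L-6 line used for cytotoxicity; EC50 determined. Antiplasmodial EC50 was measured against chloroquine-resistant P. falciparum strain K1 in vitro by the Desjardins method. Selectivity index = EC50(L-6)/EC50(P. falciparum K1).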

L6 [4] = experiment: Selectivity index, EC50 for L6 cells/EC50 for Plasmodium falciparum K1; format: functional; how it was run: as §3
Plasmodium berghei [5] = experiment: Suppression of Plasmodium berghei NK65 infected ICR mice (Mus musculus) at 10 mg/kg/day intraperitoneal dose over 4 days; format: functional; how it was run: as §1
Mus musculus [6] = experiment: Activity in ICR mice (Mus musculus) infected with Plasmodium berghei NK65 after 4 days at 10 mg/kg/day, intraperitoneally assessed as mean survival days; format: functional; details: route intraperitoneal; how it was run: as §2
Plasmodium berghei [7] = experiment: Suppression of Plasmodium berghei NK65 infected ICR mice (Mus musculus) at 100 mg/kg/day peroral dose over 4 days; format: functional; details: route oral; how it was run: as §1
Mus musculus [8] = experiment: Activity in ICR mice (Mus musculus) infected with Plasmodium berghei NK65 after 4 days at 100 mg/kg/day, perorally assessed as mean survival days; format: functional; details: route oral; how it was run: as §2
Mus musculus [9] = experiment: Activity in ICR mice (Mus musculus) infected with Plasmodium berghei NK65 after 4 days at 20 mg/kg/day, intraperitoneally assessed as mean survival days; format: functional; details: route intraperitoneal; how it was run: as §2
Mus musculus [10] = experiment: Activity in ICR mice (Mus musculus) infected with Plasmodium berghei NK65 after 4 days at 40 mg/kg/day, intraperitoneally assessed as mean survival days; format: functional; details: route intraperitoneal; how it was run: as §2
Plasmodium berghei [11] = experiment: Suppression of Plasmodium berghei NK65 infected ICR mice (Mus musculus) at 20 mg/kg/day intraperitoneal dose over 4 days; format: functional; how it was run: as §1
Plasmodium berghei [12] = experiment: Suppression of Plasmodium berghei NK65 infected ICR mice (Mus musculus) at 40 mg/kg/day intraperitoneal dose over 4 days; format: functional; how it was run: as §1

SMILES | Activity (Plasmodium berghei [1]) [%] | Activity (Mus musculus [2]) [days] | EC50 (Plasmodium falciparum) [nM] | EC50 (L6 [3]) [nM] | Selectivity index (L6 [4]) | other results
CCN1C(=O)/C(=c2/s/c(=C3/C=CC=CN3C)c(=O)n2CC)S/C1=N\c1sc2cc(OC)ccc2[n+]1C.[Cl-] | 98.3 | 6.3 |  |  |  | 
CCN1C(=O)/C(=c2/s/c(=C3/C=CC=CN3C)c(=O)n2CC)S/C1=N\c1scc(-c2ccc(Cl)cc2)[n+]1C.[Cl-] | 95.6 | 5.3 |  |  |  | 
CCN1C(=O)/C(=c2/s/c(=C3/SCCN3C)c(=O)n2CC)S/C1=N\c1sc2cc(Cl)ccc2[n+]1C.[Cl-] |  | 16 | 23 | 12000 | 520 | 
CCN1C(=O)/C(=C2\Sc3ccccc3N2C)S/C1=N\c1sc2cc(Cl)ccc2[n+]1C.[Cl-] |  | 5.5 |  |  |  | 
CCN1C(=O)/C(=c2/s/c(=C3/SCCN3C)c(=O)n2CC)S/C1=N\c1sc2cc(OC)ccc2[n+]1C.[Cl-] | 95 | 5 |  |  |  | 
CCN(CC)CCCC(C)Nc1ccnc2cc(Cl)ccc12 (stereo not given) [CHLOROQUINE] |  |  | 150 |  |  | Activity (Plasmodium berghei [5]): 90.6%; Activity (Mus musculus [6]): 22.7 days
CCN1C(=O)/C(=C2\C=Cc3ccccc3N2C)S/C1=N\c1sc2cc(Cl)ccc2[n+]1C.[Cl-] |  |  | 4.4 | 11000 | 2500 | 
CCN1C(=O)/C(=c2/s/c(=C3/C=CC=CN3C)c(=O)n2CC)S/C1=N\c1sc2cc(F)ccc2[n+]1C.[Cl-] | 79.5 | 10.8 |  |  |  | 
CCn1c(=O)/c(=C2\C=CC=CN2C)s/c1=C1\S/C(=N\c2sc3cc(Cl)ccc3[n+]2C)N(C(C)C)C1=O.[Cl-] |  | 7.7 |  |  |  | 
C=CCN1C(=O)/C(=c2/s/c(=C3/SCCN3C)c(=O)n2CC)S/C1=N\c1sc2cc(Cl)ccc2[n+]1C.[Cl-] | 73.1 | 12.8 |  |  |  | 
C=CCN1C(=O)/C(=c2/s/c(=C3/C=CC=CN3C)c(=O)n2CC)S/C1=N\c1sc2cc(Cl)ccc2[n+]1C.[Cl-] | 95.7 | 18 |  |  |  | 
CCN1C(=O)/C(=c2/s/c(=C3/C=CC=CN3C)c(=O)n2CC)S/C1=N\c1sc2cc(Cl)ccc2[n+]1C.[Cl-] |  | 25.3 | 10 | 46000 | 4600 | Activity (Plasmodium berghei [7]): 41.7%; Activity (Mus musculus [6]): 11.8 days; Activity (Mus musculus [8]): 6.5 days; Activity (Mus musculus [9]): 20.3 days; Activity (Mus musculus [10]): 7 days
CCN1C(=O)/C(=c2/s/c(=C3/C=CC=CN3C)c(=O)n2CC)S/C1=N\c1sc2ccccc2[n+]1C.[Cl-] | 96.4 | 22 | 22 | 14000 | 640 | Activity (Plasmodium berghei [5]): 70.8%; Activity (Plasmodium berghei [11]): 92.4%; Activity (Plasmodium berghei [12]): 97.8%; Activity (Mus musculus [6]): 9.8 days; Activity (Mus musculus [9]): 19 days; Activity (Mus musculus [10]): 7.8 days
CCN1C(=O)/C(=C2\C=Cc3ccccc3N2C)S/C1=N\c1cccc[n+]1C.[Cl-] |  |  | 5.9 | 120000 | 20000 | 
CCN1C(=O)/C(=c2/s/c(=C3/C=Cc4ccccc4N3C)c(=O)n2CC)S/C1=N\c1cccc[n+]1C.[Cl-] | 78.4 | 5.6 |  |  |  | 
C=CC[n+]1ccccc1/C=c1\s/c(=C2/Sc3ccccc3N2C)c(=O)n1C.Cc1ccc(S(=O)(=O)[O-])cc1 |  |  | 19 | 100000 | 5000 | Activity (Plasmodium berghei [5]): 27%
CCN1C(=O)/C(=c2/s/c(=C3/C=Cc4ccccc4N3C)c(=O)n2CC)S/C1=N\c1sc2cc(Cl)ccc2[n+]1C.[Cl-] | 49.7 | 7 |  |  |  | 
